In assay [1] the target is T1, Mitogen-activated protein kinase 14 (Homo sapiens, UniProt Q16539). Kind of assay: Inhibitory activity against Mitogen-activated protein kinase p38 alpha 2 (expressed Escherichia coli) at concentration of 500 nM. In short, it runs like this: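 Activated p38 α2 (0.05 µg/well) phosphorylating myelin basic protein (10 µg/well) in 25 mM HEPES pH 7.4, 20 mM MgCl₂, 150 mM NaCl. Compounds were added from 10% DMSO in water. Reactions were started with 10 µM ATP plus 0.2 µCi [γ-33P]ATP per well, run 35 min at 32 °C, and stopped with HCl. Filter-bound ³³P was counted by scintillation.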
T1 sequence (Q16539 whole entry): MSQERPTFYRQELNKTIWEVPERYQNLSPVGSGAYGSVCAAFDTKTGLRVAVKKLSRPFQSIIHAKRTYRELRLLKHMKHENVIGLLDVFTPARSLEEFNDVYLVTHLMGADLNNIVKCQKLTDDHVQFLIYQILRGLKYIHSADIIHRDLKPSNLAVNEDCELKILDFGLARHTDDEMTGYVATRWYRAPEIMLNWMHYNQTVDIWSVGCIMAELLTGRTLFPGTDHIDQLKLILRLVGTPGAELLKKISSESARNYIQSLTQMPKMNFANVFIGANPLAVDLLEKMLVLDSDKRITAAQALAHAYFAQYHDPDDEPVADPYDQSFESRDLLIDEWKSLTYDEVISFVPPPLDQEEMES

The target of assay [2] is T1, Mitogen-activated protein kinase 14. Kind of assay: Inhibitory activity against Mitogen-activated protein kinase p38 alpha 2 expressed in Escherichia coli.
For a further assay, the system named is SW1353. In words: Compound was evaluated for its ability to inhibit IL-6 production in SW1353 cells treated with cytokines IL-1 and TNF. The assay is classed as functional, cell-based. Conditions: Homo sapiens.

The source of these data is ChEMBL document CHEMBL1133306, “Discovery of a new class of p38 kinase inhibitors” (Bioorg Med Chem Lett, 2000).

What is called inhibition is the share of the control response that was lost under treatment. Low readings indicate little suppression, high ones strong suppression. As a reminder, the IC50 is the concentration needed to halve the response being measured. Low readings indicate greater potency in that assay, high ones weaker potency in that assay. `O=C(Nc1cc(C2CCC2)no1)Nc1cccc(Cl)c1Cl` had an inhibition in assay [1] of 57%. This compound had an IC50 in assay [2] of 370 nM. Compound `Cc1cc(NC(=O)Nc2cccc(Cl)c2Cl)on1` yielded an inhibition in assay [1] of 4%. `CC(C)(C)c1cc(NC(=O)Nc2cccc(Cl)c2Cl)no1` had an inhibition in assay [1] of 88%. Also, the 50% inhibitory concentration (IC50) was 1200 nM in the assay on SW1353 and 58 nM in assay [2].

Regarding `CCCCc1cc(NC(=O)Nc2cccc(Cl)c2Cl)on1`, the inhibition in assay [1] was 33%. The same compound yielded an IC50 in assay [2] of 1100 nM. The compound `O=C(Nc1cc(C23CC4CC(CC(C4)C2)C3)no1)Nc1cccc(Cl)c1Cl` had an inhibition in assay [1] of 9%. The same measure, in the same setting: for `CCC(C)(C)c1noc(NC(=O)Nc2cccc(Cl)c2Cl)c1C` the value was 18%; for `CC(=O)Nc1ccc(NC(=O)Nc2cc(C(C)(C)C)no2)cc1`, 20%. For the compound `CC(C)(C)Cc1cc(NC(=O)Nc2cccc(Cl)c2Cl)on1`, in assay [1], the inhibition came to 81%. The same compound had a 50% inhibitory concentration (IC50) in assay [2] of 120 nM. On to `CC(C)(C)c1cc(NC(=O)Nc2ccccc2C(F)(F)F)no1`, for which the inhibition in assay [1] came to 36%. In assay [2], `Cc1cc(F)ccc1-c1cc(N(C(N)=O)c2c(Cl)cccc2Cl)ccc1CO` registered an IC50 of 2 nM. As for `CC(C)(C)c1cc(NC(=O)Nc2ccc(C(F)(F)F)cc2)no1`, the inhibition in assay [1] worked out at 39%. On the same count and under the same terms, with `CC(=O)Nc1cccc(NC(=O)Nc2cc(C(C)(C)C)on2)c1` the figure was 18%. The same measure, in the same setting: with `Cc1cccc(NC(=O)Nc2cc(C(C)(C)C)no2)c1C` the figure was 49%; with `CC(C)(C)c1cc(NC(=O)Nc2ccc(Cl)cc2C(F)(F)F)no1`, 9%. In assay [1], `CC(C)(C)c1cc(NC(=O)Nc2ccc(Cl)cc2)on1` gave an inhibition of 68%. This compound also had an IC50 in assay [2] of 260 nM.

`CC(C)c1cc(NC(=O)Nc2cccc(Cl)c2Cl)on1` had an inhibition in assay [1] of 62%. Moreover, in assay [2], the IC50 came to 290 nM. As for `CC(C)(C)c1cc(NC(=O)Nc2ccc(C(F)(F)F)cc2)on1`, the inhibition in assay [1] was determined as 77%. The compound also showed an IC50 in assay [2] of 200 nM. As for `Cc1cccc(NC(=O)Nc2cc(C(C)(C)C)on2)c1C`, the inhibition in assay [1] amounted to 54%. For the compound `CC(C)(C)c1cc(NC(=O)Nc2cc(Br)cc(Br)c2)no1`, in assay [2], it took 710 nM to reach half-maximal inhibition (IC50). Compound `CC(C)(C)c1cc(NC(=O)Nc2ccccc2)no1` gave an inhibition in assay [1] of 33%.

Regarding `CC(=O)Nc1cccc(NC(=O)Nc2cc(C(C)(C)C)no2)c1`, the inhibition in assay [1] amounted to 11%.

In the case of `CC(C)(C)c1cc(NC(=O)Nc2ccc(F)cc2)no1`, in assay [1], the inhibition worked out at 74%. Also, the IC50 in assay [2] is 190 nM.

`CC(C)(C)c1nnc(NC(=O)Nc2cccc(Cl)c2Cl)s1` displayed an inhibition in assay [1] of 1%. With `CCC(C)(C)c1cc(NC(=O)Nc2cccc(Cl)c2Cl)on1`, the inhibition in assay [1] worked out at 83%. For the same compound, the IC50 in assay [2] is 120 nM. `CC(=O)Nc1ccc(NC(=O)Nc2cc(C(C)(C)C)on2)cc1`: the inhibition in assay [1] worked out at 14%.

Consider `CC(C)(C)c1ccc(NC(=O)Nc2cccc(Cl)c2Cl)s1`, for which the inhibition in assay [1] amounted to 82%. The half-inhibitory concentration (IC50) in assay [2] stood at 120 nM. `CC(C)(C)c1cc(NC(=O)Nc2ccc(Cl)c(Cl)c2)on1` gave an inhibition in assay [1] of 62%. The IC50 in assay [2] worked out at 220 nM. For the compound `Cc1c(C(C)C)noc1NC(=O)Nc1cccc(Cl)c1Cl`, the inhibition in assay [1] amounted to 34%. 920 nM corresponded to half-maximal inhibition in assay [2] (IC50).

In the case of `CC(C)(C)c1cc(NC(=O)Nc2ccc(F)cc2)on1`, the inhibition in assay [1] was 41%. Take `CC(C)(C)c1cc(NC(=O)Nc2cccc(Cl)c2Cl)cs1`: in assay [1], the inhibition was determined as 76%. In assay [2], this compound displayed an IC50 of 160 nM.

Regarding `Cc1c(C(C)(C)C)noc1NC(=O)Nc1cccc(Cl)c1Cl`, the inhibition in assay [1] was determined as 18%. In assay [1], `CC(C)(C)c1cc(NC(=O)Nc2cccc(Cl)c2Cl)on1` gave an inhibition of 93%. Further, the half-inhibitory concentration (IC50) in assay [2] came out at 36 nM.
